Assay [1] deals with Phosphatidylinositol 4,5-bisphosphate 3-kinase catalytic subunit beta isoform (Homo sapiens, UniProt P42338). In words: Inhibition of PI3Kbeta (unknown origin) using diC8 PIP2 as substrate after 60 mins by ADP-glo assay. (ADP-Glo first removes unused ATP, then detects ADP through luciferase.)
In assay [2] the target is T1, Phosphatidylinositol 4,5-bisphosphate 3-kinase catalytic subunit delta isoform (Homo sapiens, UniProt O00329).
T1 sequence (O00329 whole entry): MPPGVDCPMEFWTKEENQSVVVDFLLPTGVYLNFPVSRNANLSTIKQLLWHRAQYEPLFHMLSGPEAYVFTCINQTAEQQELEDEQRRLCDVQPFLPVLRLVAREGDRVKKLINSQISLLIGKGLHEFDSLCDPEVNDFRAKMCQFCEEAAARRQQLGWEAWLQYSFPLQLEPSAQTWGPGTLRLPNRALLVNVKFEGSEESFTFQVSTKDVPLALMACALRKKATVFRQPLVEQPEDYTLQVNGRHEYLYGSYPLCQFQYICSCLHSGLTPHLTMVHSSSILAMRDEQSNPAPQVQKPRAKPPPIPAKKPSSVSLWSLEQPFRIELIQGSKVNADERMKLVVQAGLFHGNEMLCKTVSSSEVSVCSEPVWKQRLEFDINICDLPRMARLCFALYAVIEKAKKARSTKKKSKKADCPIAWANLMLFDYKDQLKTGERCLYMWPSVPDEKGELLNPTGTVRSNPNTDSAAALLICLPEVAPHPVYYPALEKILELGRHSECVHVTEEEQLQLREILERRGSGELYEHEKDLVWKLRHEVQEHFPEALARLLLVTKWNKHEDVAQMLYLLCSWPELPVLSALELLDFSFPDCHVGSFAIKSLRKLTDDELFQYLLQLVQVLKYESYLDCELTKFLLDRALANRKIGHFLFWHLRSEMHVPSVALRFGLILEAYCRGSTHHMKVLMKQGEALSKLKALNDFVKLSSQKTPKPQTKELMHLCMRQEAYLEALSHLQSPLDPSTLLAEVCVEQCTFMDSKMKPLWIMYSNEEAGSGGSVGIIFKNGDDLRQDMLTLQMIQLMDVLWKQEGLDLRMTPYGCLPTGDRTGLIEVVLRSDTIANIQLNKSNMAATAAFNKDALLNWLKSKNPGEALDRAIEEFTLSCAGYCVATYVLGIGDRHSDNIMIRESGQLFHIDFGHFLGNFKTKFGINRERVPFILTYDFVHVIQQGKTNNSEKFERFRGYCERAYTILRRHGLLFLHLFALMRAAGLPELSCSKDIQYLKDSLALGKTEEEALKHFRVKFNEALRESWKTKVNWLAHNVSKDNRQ
In words: Inhibition of PI3Kdelta (unknown origin) using diC8 PIP2 as substrate after 120 mins by ADP-glo assay. Put shortly: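 Delta isoform reacted 120 min in glycine-NaOH pH 8.5 buffer (50 mM KCl, 2.5 mM MgCl2, 1 mM DTT, 0.05% CHAPS) with 0.01 mM ATP and 0.05 mM diC8 PIP2; ADP formed detected by ADP-Glo (40 min) plus detection buffer (40 min) luminescence. Dundee profiling centre.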

For assay [3], the target named is Phosphatidylinositol 4,5-bisphosphate 3-kinase catalytic subunit alpha isoform (Homo sapiens, UniProt P42336). The assay can be described thus: Inhibition of PI3Kalpha (unknown origin) using diC8 PIP2 as substrate after 80 mins by ADP-glo assay.
Sequence of Phosphatidylinositol 4,5-bisphosphate 3-kinase catalytic subunit alpha isoform (P42336 whole entry, canonical isoform): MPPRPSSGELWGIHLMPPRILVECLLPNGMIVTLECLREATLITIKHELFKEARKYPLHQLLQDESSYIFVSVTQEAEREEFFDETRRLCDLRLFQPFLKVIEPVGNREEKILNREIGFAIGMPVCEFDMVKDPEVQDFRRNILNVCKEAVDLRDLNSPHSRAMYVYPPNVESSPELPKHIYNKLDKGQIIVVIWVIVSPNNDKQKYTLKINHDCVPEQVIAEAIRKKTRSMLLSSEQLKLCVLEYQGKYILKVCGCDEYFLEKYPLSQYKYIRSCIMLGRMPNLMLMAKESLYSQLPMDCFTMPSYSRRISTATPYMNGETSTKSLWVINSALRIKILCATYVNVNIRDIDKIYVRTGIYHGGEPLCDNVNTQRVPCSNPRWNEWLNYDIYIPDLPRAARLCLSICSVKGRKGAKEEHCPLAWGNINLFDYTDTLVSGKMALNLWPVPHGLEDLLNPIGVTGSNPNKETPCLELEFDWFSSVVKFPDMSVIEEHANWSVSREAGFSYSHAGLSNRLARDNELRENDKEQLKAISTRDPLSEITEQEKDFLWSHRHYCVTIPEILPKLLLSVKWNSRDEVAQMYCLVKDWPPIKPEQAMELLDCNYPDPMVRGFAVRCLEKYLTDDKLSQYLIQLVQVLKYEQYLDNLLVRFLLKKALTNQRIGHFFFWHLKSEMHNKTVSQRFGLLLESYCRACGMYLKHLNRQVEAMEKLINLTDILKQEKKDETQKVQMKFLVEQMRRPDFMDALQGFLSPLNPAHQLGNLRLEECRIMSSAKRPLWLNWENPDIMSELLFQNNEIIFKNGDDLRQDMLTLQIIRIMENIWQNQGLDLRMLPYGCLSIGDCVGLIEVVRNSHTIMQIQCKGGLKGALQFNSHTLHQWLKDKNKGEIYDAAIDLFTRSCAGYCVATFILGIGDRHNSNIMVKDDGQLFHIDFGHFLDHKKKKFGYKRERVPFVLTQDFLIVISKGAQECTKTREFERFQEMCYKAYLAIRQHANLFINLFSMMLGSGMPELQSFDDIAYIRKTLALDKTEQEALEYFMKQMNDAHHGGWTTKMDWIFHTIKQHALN

Data on 8 compounds can be found in BindingDB's records for doi:10.1016/j.ejmech.2016.07.006 (Csir-Indian Institute of Integrative Medicine, 2016).

Broadly, the IC50 is the concentration at which inhibition is half-maximal.

Sequence of Phosphatidylinositol 4,5-bisphosphate 3-kinase catalytic subunit beta isoform (P42338 whole entry, canonical isoform): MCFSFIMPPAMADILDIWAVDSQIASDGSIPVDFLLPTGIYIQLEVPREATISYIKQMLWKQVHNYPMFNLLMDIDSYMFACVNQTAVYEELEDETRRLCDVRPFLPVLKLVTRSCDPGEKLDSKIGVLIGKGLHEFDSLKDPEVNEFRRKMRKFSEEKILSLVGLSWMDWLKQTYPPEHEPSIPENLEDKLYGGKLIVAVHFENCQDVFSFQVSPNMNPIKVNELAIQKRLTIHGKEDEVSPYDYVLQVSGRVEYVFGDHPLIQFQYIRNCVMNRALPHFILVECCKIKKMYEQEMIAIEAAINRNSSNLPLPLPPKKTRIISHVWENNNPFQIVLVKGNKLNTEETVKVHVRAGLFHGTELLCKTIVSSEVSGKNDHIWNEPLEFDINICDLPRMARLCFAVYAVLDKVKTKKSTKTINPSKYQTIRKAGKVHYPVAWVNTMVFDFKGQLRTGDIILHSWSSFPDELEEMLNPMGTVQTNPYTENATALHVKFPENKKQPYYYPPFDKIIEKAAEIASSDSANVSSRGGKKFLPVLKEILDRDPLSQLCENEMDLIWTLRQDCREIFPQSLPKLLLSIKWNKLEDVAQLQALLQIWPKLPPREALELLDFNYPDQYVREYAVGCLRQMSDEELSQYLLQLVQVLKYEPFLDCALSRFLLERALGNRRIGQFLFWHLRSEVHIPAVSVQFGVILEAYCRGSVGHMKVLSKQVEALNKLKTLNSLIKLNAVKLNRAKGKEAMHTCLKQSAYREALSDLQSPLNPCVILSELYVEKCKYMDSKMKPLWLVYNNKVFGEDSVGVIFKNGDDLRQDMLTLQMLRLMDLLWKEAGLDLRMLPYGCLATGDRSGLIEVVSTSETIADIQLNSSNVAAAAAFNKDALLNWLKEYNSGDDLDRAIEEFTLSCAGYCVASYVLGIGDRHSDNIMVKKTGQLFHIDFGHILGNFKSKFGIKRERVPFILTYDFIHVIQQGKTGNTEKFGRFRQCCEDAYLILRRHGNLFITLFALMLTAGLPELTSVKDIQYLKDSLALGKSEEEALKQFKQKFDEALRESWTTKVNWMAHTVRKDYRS

As for `N#CCc1ccc(Nc2ncnc3ccc(-c4cccc([N+](=O)[O-])c4)cc23)cc1`, the IC50 in assay [1] and in assay [2] was greater than 10 µM in each case.
With `CC(=O)c1ccc(-c2ccc3ncnc(Nc4ccc(CC#N)cc4)c3c2)cc1`, the IC50 in assay [1] and in assay [2] was greater than 10 µM each time.
Consider `N#CCc1ccc(Nc2ncnc3ccc(-c4ccncc4)cc23)cc1`, for which the IC50 in assay [1] and in assay [2] was greater than 10 µM each time.
Regarding `C=Cc1ccc(-c2ccc3ncnc(Nc4ccc(CC#N)cc4)c3c2)cc1`, the IC50 in assay [1], in assay [2] and in assay [3] was greater than 10 µM throughout.
Turning to `N#CCc1ccc(Nc2ncnc3ccc(-c4ccc5[nH]ccc5c4)cc23)cc1`, the IC50 in assay [1] and in assay [2] was greater than 10 µM in each case.
With `N#CCc1ccc(Nc2ncnc3ccc(-c4ccc5c(c4)OCCO5)cc23)cc1`, the IC50 in assay [1] and in assay [2] was greater than 10 µM each time.
For `N#CCc1ccc(Nc2ncnc3ccc(-c4ccc5c(c4)OCO5)cc23)cc1`, the IC50 in assay [1] and in assay [2] was greater than 10 µM each time.
For the compound `N#CCc1ccc(Nc2ncnc3ccc(-c4cncc5ccccc45)cc23)cc1`, the IC50 in assay [1] was greater than 20 µM.
